{"data": "Measurements collected from several papers", "organism": "Severe acute respiratory syndrome coronavirus 2", "note": "Protocols differ between the studies behind these lines."}
{"Structure (SMILES)": "Cn1c(C(=O)Nc2ccc3c(c2)OCCO3)cc2c(=O)n3ccccc3nc21", "test": "viral replication", "system": "Vero", "setting": "1 nM", "endpoint": "inhibition", "value": "5.41%"}
{"Structure (SMILES)": "CC(C)[C@H]1CC[C@H](C(=O)N[C@H](Cc2ccccc2)C(=O)O)CC1", "test": "viral replication, inhibitor", "system": "Huh-7", "endpoint": "IC50", "value": "> 2000 nM"}
{"Structure (SMILES)": "Cn1c(C(=O)Nc2ccc(Cl)cc2)cc2c(=O)n3ccccc3nc21", "test": "viral replication", "system": "Vero", "setting": "10 nM", "endpoint": "inhibition", "value": "8%"}
{"Structure (SMILES)": "Clc1ccc(C(OCCN2CCCCC2)c2ccccc2)cc1 (stereo not shown)", "test": "viral replication, inhibitor", "system": "A549-ACE2", "endpoint": "IC50", "value": "1510 nM"}
{"Structure (SMILES)": "CCCCCCCCCCCCCCCCOCCCOP(=O)(O)OC[C@H]1O[C@@](C#N)(c2ccc3c(N)ncnn23)[C@H](O)[C@@H]1O", "test": "viral replication, inhibitor, qPCR", "system": "Vero C1008", "endpoint": "EC50", "value": "630 nM"}
{"Structure (SMILES)": "CCC(CC)COC(=O)[C@H](C)N[P@](=O)(OC[C@H]1O[C@@](C#N)(c2ccc3c(N)ncnn23)[C@H](O)[C@@H]1O)Oc1ccccc1", "test": "viral replication, inhibitor", "system": "Vero C1008", "endpoint": "EC50", "value": "< 100000 nM"}
{"Structure (SMILES)": "CCCCCCCCCCCCCCCCCCOCCOP(=O)(O)OC[C@H]1O[C@@](C#N)(c2ccc3c(N)ncnn23)[C@H](O)[C@@H]1O", "test": "viral replication, inhibitor, qPCR", "system": "Vero C1008", "setting": "48 h", "endpoint": "EC90", "value": "330 nM"}
{"Structure (SMILES)": "O=C(Nc1ccccc1F)c1cc2c(=O)n3ccccc3nc2n1Cc1ccccc1", "test": "viral replication", "system": "Vero", "setting": "10 nM", "endpoint": "inhibition", "value": "50.8%"}
{"Structure (SMILES)": "COc1ccc2c(c1)c(CC(=O)O)c(C)n2C(=O)c1ccc(Cl)cc1", "test": "plaque formation", "system": "Vero C1008", "endpoint": "EC50", "value": "~100000 nM"}
{"Structure (SMILES)": "OC(CNCC(O)C1CCc2cc(F)ccc2O1)C1CCc2cc(F)ccc2O1 (stereo not shown)", "test": "viral replication, inhibitor", "system": "Huh-7", "endpoint": "IC50", "value": "> 2000 nM"}
{"Structure (SMILES)": "CCC(CC)COC(=O)[C@H](C)N[P@](=O)(OC[C@H]1O[C@@](C#N)(c2ccc3c(N)ncnn23)[C@H](O)[C@@H]1O)Oc1ccccc1", "test": "viral replication, inhibitor, qPCR", "system": "Vero C1008", "setting": "48 h", "endpoint": "EC90", "value": "7050 nM"}
{"Structure (SMILES)": "O=C(/C=C/c1ccc(O)c(O)c1/C=C/c1ccc(O)c(O)c1)O[C@H](Cc1ccc(O)c(O)c1)C(=O)O", "test": "cytopathic effect, inhibitor", "system": "Vero C1008", "setting": "12.5 µM", "endpoint": "inhibition", "value": "0%"}
{"Structure (SMILES)": "CCN(CC)CCCC(C)Nc1ccnc2cc(Cl)ccc12 (stereo not shown)", "test": "viral replication, inhibitor", "system": "Vero C1008", "endpoint": "IC50", "value": "42000 nM"}
{"Structure (SMILES)": "N#C[C@@]1(c2ccc3c(N)ncnn23)O[C@H](CO)[C@@H](O)[C@H]1O", "test": "viral replication, inhibitor, qPCR", "system": "Vero C1008", "setting": "48 h", "endpoint": "EC90", "value": "770 nM"}
{"Structure (SMILES)": "[2H]C([2H])(c1cc(F)c(F)cc1F)n1c(=O)n(Cc2ncn(C)n2)c(=O)[nH]/c1=N\\c1cc2cn(C)nc2cc1Cl", "test": "viral replication, inhibitor, qPCR", "setting": "48 h", "endpoint": "EC50", "value": "24 nM"}
{"Structure (SMILES)": "CCCN(CCC)CCc1ccc(OC)c(OCCc2ccccc2)c1", "test": "viral replication, inhibitor", "system": "A549-ACE2", "endpoint": "IC50", "value": "1410 nM"}
{"Structure (SMILES)": "CC(C)=CCc1c(O)ccc(C(=O)/C=C/c2ccc(O)cc2)c1O", "test": "cytopathic effect", "system": "Vero C1008", "setting": "6.25 µM", "endpoint": "inhibition", "value": "0%"}
{"Structure (SMILES)": "CCC(CC)COC(=O)[C@H](C)N[P@](=O)(OC[C@H]1O[C@@](C#N)(c2ccc3c(N)ncnn23)[C@H](O)[C@@H]1O)Oc1ccccc1", "test": "viral replication", "system": "Vero", "setting": "0.1 µM", "endpoint": "inhibition", "value": "64.7%"}
{"Structure (SMILES)": "OCCOCCN1CCN(C(c2ccccc2)c2ccc(Cl)cc2)CC1 (stereo not shown)", "test": "viral replication, inhibitor", "system": "A549-ACE2", "endpoint": "IC50", "value": "3630 nM"}
{"Structure (SMILES)": "O=C(NC1CCN(CCCCC2(C(=O)NCC(F)(F)F)c3ccccc3-c3ccccc32)CC1)c1ccccc1-c1ccc(C(F)(F)F)cc1", "test": "viral replication, inhibitor", "system": "Huh-7", "endpoint": "IC50", "value": "765 nM"}
{"Structure (SMILES)": "CCc1ccc(NC(=O)c2cc3c(=O)n4ccccc4nc3n2C)cc1", "test": "viral replication", "system": "Vero", "setting": "1 nM", "endpoint": "inhibition", "value": "4.08%"}
{"Structure (SMILES)": "CC(CN1c2ccccc2Sc2ccccc21)N(C)C (stereo not shown)", "test": "viral replication", "system": "Vero C1008", "endpoint": "IC50", "value": "3160 nM"}
{"Structure (SMILES)": "C=C[C@@](C)(/C=C/c1ccc(O)cc1)CCC=C(C)C", "test": "cytopathic effect", "system": "Vero C1008", "setting": "6.25 µM", "endpoint": "inhibition", "value": "0%"}
{"Structure (SMILES)": "CN(CCCN1c2ccccc2CCc2ccccc21)CC(=O)c1ccc(Cl)cc1", "test": "viral replication, inhibitor", "system": "A549-ACE2", "endpoint": "IC50", "value": "7760 nM"}
{"Structure (SMILES)": "C=C1[C@H](CO)[C@@H](O)C[C@@H]1n1cnc2c(=O)[nH]c(N)nc21", "test": "viral replication, inhibitor", "system": "Huh-7", "endpoint": "IC50", "value": "42 nM"}
{"Structure (SMILES)": "O=C(O[C@@H]1Cc2c(O)cc(O)cc2O[C@@H]1c1cc(O)c(O)c(O)c1)c1cc(O)c(O)c(O)c1", "test": "cytopathic effect", "system": "Vero C1008", "setting": "1.562 µM", "endpoint": "inhibition", "value": "0%"}
{"Structure (SMILES)": "CCC(C)(C)C(=O)O[C@H]1C[C@@H](C)C=C2C=C[C@H](C)[C@H](CC[C@@H]3C[C@@H](O)CC(=O)O3)[C@H]21", "test": "viral replication, inhibitor", "system": "Huh-7", "endpoint": "IC50", "value": "> 2000 nM"}
{"Structure (SMILES)": "COC(=O)Nc1nc2cc(C3(O)c4ccccc4C(=O)N3c3cc(Cl)ccc3C)ccc2[nH]1 (stereo not shown)", "test": "viral replication, inhibitor", "system": "Vero C1008", "setting": "1 µM", "endpoint": "inhibition", "value": "40.3%"}
{"Structure (SMILES)": "Cc1ccc(NC(=O)c2cc3c(=O)n4cccc(C)c4nc3n2C)cc1Cl", "test": "viral replication", "system": "Vero", "setting": "1 nM", "endpoint": "inhibition", "value": "8.11%"}
{"Structure (SMILES)": "COc1ccc(C[C@@H]2c3cc(Oc4cc(C[C@@H]5c6cc(O)c(OC)cc6CCN5C)ccc4O)c(OC)cc3CCN2C)cc1", "test": "cytopathic effect", "system": "Vero C1008", "setting": "12.5 µM", "endpoint": "inhibition", "value": "0%"}
{"Structure (SMILES)": "Cc1cc(NC(=O)c2cc3c(=O)n4cccc(C)c4nc3n2C)ccc1Br", "test": "viral replication", "system": "Vero", "setting": "0.1 µM", "endpoint": "inhibition", "value": "37.8%"}
{"Structure (SMILES)": "CN(C)CCCN1c2ccccc2Sc2ccc(Cl)cc21", "test": "viral replication", "system": "Vero C1008", "endpoint": "IC50", "value": "282 nM"}
{"Structure (SMILES)": "CCCCCCCCCCCCCCCCCCOC[C@H](COP(=O)(O)OC[C@H]1O[C@@](C#N)(c2ccc3c(N)ncnn23)[C@H](O)[C@@H]1O)OCc1ccccc1", "test": "viral replication, inhibitor, qPCR", "system": "Vero C1008", "endpoint": "EC50", "value": "140 nM"}
{"Structure (SMILES)": "CN1CCN(C2=Nc3ccccc3Oc3ccc(Cl)cc32)CC1", "test": "viral replication, inhibitor", "system": "Vero C1008", "endpoint": "IC50", "value": "11500 nM"}
{"Structure (SMILES)": "[2H]C([2H])([2H])n1cc2cc(/N=c3\\[nH]c(=O)n(Cc4ncn(C)n4)c(=O)n3Cc3cc(F)c(F)cc3F)c(Cl)cc2n1", "test": "viral replication, inhibitor, qPCR", "setting": "48 h", "endpoint": "EC50", "value": "18 nM"}
{"Structure (SMILES)": "CN(Cc1cc(Br)cc(Br)c1N)C1CCCCC1", "test": "viral replication", "system": "Vero C1008", "endpoint": "IC50", "value": "2820 nM"}
{"Structure (SMILES)": "CC(C)/N=c1\\cc2n(-c3ccc(Cl)cc3)c3ccccc3nc-2cc1Nc1ccc(Cl)cc1", "test": "viral replication, inhibitor", "system": "Huh-7", "endpoint": "IC50", "value": "85 nM"}
